mIAP act: activators of mouse IAP, primary screen, biochemical, luminescence, uHTS; intestinal alkaline phosphatase [Mus musculus]; actives 0.24% (n = 330,000); activation factor at 10 µM; muIAP, CDP-Star luminescence, 30 min; hits give high values; 1 = vehicle-only enzyme signal, 0 = enzyme-free wells;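 active means activation factor of at least 2 at 20 µM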
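Assay system: mouse IAP enzyme / Compound: DMSO-dissolved test compounds / Timing: 30 min, room temperature / Measured by: luminescence from enzymatic CDP-Star hydrolysis / Control set: DMSO-only wells, enzyme-free buffer wells as negative control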
bIAP act: bovine intestinal alkaline phosphatase activators, primary screen, biochemical, bovine IAP, CDP-star luminescence | purified bovine IAP, 30 min; hits give high values; fold of DMSO-control signal, blank-subtracted | activation factor at 20 µM | actives 0.17% (n = 200,000) | AID 1016, 2008;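 active means activation factor of 2 or more at 20 µM, a signal rise over negative controls twice the positive control's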
mIAP inh: inhibitors of mouse IAP, primary screen, biochemical, luminescence, uHTS. intestinal alkaline phosphatase [Mus musculus]. purified mouse IAP, CDP-Star luminescence, 30 min. inhibition, % at 10 µM. actives 0.2% (n = 330,000);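 active means inhibition of at least 40% at 10 µM in the primary screen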
bIAP inh: bovine intestinal alkaline phosphatase inhibitors, primary screen, selectivity assay for TNAP inhibitor project, biochemical, bovine IAP, CDP-star luminescence; purified bovine IAP, 30 min; inhibition, % at 20 µM; alkaline phosphatase, intestinal [Bos taurus]; 190,000 tested, under 10 active;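 active means over 50% inhibition of intestinal alkaline phosphatase at 20 µM in the single-dose screen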
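test system = bovine IAP enzyme | medium = DEA buffer 100 mM, pH 9.8, with MgCl2 1.0 mM, ZnCl2 0.02 mM | detection = luminescence | dosing = single compound dose of 20 µM, 2% DMSO final | incubation = 30 min reaction at room temperature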
hIAP act: human IAP activators, primary screen, biochemical, luminescence, uHTS | AID 2524, 2010 | purified human IAP, CDP-Star luminescence, 30 min; hits give high values; 1 = vehicle-only enzyme, 0 = enzyme-free background | actives 0.16% (n = 330,000) | activation factor at 10 µM;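 active means activation factor of the enzyme at least 2-fold when tested at 20 µM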
Target sequence (P09923 whole entry, looked up): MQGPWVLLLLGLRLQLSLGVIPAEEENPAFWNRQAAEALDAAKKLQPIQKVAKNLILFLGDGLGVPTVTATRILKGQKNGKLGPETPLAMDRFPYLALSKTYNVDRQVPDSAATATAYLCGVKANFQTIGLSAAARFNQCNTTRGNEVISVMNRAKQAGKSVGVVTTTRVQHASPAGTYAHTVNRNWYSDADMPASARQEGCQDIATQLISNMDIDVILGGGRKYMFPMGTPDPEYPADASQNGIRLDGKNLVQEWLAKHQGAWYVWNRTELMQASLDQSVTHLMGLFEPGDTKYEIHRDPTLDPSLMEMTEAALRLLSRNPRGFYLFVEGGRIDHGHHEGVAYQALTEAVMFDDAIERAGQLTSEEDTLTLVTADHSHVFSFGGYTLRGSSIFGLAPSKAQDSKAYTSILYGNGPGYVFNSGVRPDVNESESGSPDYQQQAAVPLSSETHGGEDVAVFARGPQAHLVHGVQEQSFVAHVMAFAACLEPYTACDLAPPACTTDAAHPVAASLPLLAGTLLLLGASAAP
hIAP inh: human IAP inhibitors, primary screen, biochemical, luminescence, uHTS. Intestinal-type alkaline phosphatase (Homo sapiens), P09923. purified IAP, CDP-Star luminescence, 30 min. inhibition, % at 10 µM. actives 0.12% (n = 330,000);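 active means inhibition reaching a set limit with compound at 10 µM in the primary screen, cut at about 35% in these data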
mIAP inh confirm: inhibitors of mouse IAP, confirmation, biochemical, luminescence, single concentration; shares compounds with mIAP inh; purified mouse IAP, CDP-Star luminescence, 30 min; inhibition, % at 10 µM; actives 4.7% (n = 11,000);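 active means inhibition of at least 40% at 10 µM in either of the two replicates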
Large screens that a line does not name were inactive (follow-up assays come after a bar, where shown). This is a sample that favours compounds with a hit; in the whole collection about 0.79% have one here.

CCc1ccc(NC(=S)NC2CC3CCCC(C2)N3Cc2ccccc2)cc1 (configuration not stated)	mIAP act 4.96, bIAP act 4.6 | mIAP inh confirm inactive
c1ccc(Cn2c(CNc3nc4ccccc4n3CCN3CCCCC3)nc3ccccc32)cc1	none
O=C1/C(=C/c2ccco2)SC(=S)N1CCC(=O)N1CCCCC1CCO (configuration not stated)	mIAP inh 47.4 (no result: bIAP act, bIAP inh) | mIAP inh confirm 57.4
Cc1cc(NS(=O)(=O)c2ccc(Nc3nc(-c4sc(N)nc4C)cs3)cc2)no1	mIAP inh 44.1 | mIAP inh confirm 59.4
Cc1ccc(N2C(=O)/C(=C/c3ccco3)SC2=S)cc1	mIAP inh 48.9 | mIAP inh confirm 60.5
CC(C)c1ccc(NC(=O)NC(C)c2ccc3c(c2)OCO3)cc1 (configuration not stated)	mIAP act 4.52 (no result: bIAP act, bIAP inh) | mIAP inh confirm inactive
CC(NC(=S)NCc1ccc(F)cc1)C12CC3CC(CC(C3)C1)C2 (configuration not stated)	mIAP act 4.08 | mIAP inh confirm inactive
CCN(C1=NS(=O)(=O)c2ccccc21)N(CC)S(=O)(=O)c1ccc(C)cc1	none
Cc1cc(-c2nc3c4c5c(sc4[nH]c(=O)n3n2)CCC5)c(C)o1	mIAP inh 48.8 | mIAP inh confirm 66.1
Cc1ccc(/C=C2\SC(=S)N(/N=C/c3cc([N+](=O)[O-])ccc3O)C2=O)o1	mIAP inh 82.0 | mIAP inh confirm 86.3
Cc1ccc(S(=O)(=O)N2[C@@H](c3ccccc3F)C(C(=O)O)=CC[C@H]2c2cccs2)cc1	none (no result: bIAP act, bIAP inh)
CCC1CCC(NC(=O)Nc2cccc(OC)c2)CC1 (configuration not stated)	mIAP act 2.2 | mIAP inh confirm inactive
CCN1CCN(C(=O)N(CC(=O)Nc2ccc(C(N)=O)cc2)S(=O)(=O)c2ccc(C)cc2)CC1	none (no result: bIAP act, bIAP inh)
CC(=O)c1c(C)oc2ccc(NS(=O)(=O)c3ccc(O)c(C(=O)O)c3)cc12	none
Cc1onc(-c2ccccc2)c1C(=O)Nc1ccc(OC(C)C)cc1	none
Cc1ccc(CNc2ncc(-c3ccc4c(c3)OCO4)n2C)cc1	none
COc1cc(NC(=S)NCCC(c2ccccc2)c2ccccc2)cc(OC)c1	mIAP act 5.1 | mIAP inh confirm inactive
COc1ccc(NC(=S)NCc2ccc3c(c2)OCO3)cc1	none
COC(=O)/C(C#N)=C/c1ccc(-c2ccc(S(N)(=O)=O)cc2)o1	mIAP inh 63.8 (no result: bIAP act, bIAP inh) | mIAP inh confirm 78.6
COc1ccc(C2CC(c3ccccc3C(F)(F)F)=NN2c2ccc(S(N)(=O)=O)cc2)cc1 (configuration not stated)	mIAP act 2.2 (no result: bIAP act, bIAP inh, hIAP act, hIAP inh) | mIAP inh confirm inactive
C#CCOCCOCCOCCNc1nc(N2CCN(C(=O)CCCCCCCCCCNC(=O)Cn3cc(CCCCCN)nn3)CC2)nc(N2CCN(C(=O)CCCCCCCCCCNC(=O)[C@H]([C@@H](C)CC)n3cc(CCCCCN)nn3)CC2)n1	mIAP act 4.1 (no result: bIAP act, bIAP inh) | mIAP inh confirm inactive
C#CCOCCOCCOCCNc1nc(N2CCN(C(=O)CCCCCCCCCCNC(=O)[C@H]([C@@H](C)CC)n3cc(CCCCCN)nn3)CC2)nc(N2CCN(C(=O)CCCCCCCCCCNC(=O)[C@@H]([C@H](C)O)n3cc(C)nn3)CC2)n1	mIAP act 2.1 (no result: bIAP act, bIAP inh) | mIAP inh confirm inactive
Cc1cc(C)nc(NNC(=O)c2ccccc2O)n1	none
O=C1NC(Cc2ccccc2)c2nc3cc(F)ccc3c(=O)n2-c2cc(Cl)ccc21 (configuration not stated)	none (no result: bIAP act, bIAP inh)
O=C(Nc1ccc(OC(F)F)cc1)Nc1cccc(C(F)(F)F)c1	mIAP act 3.2 | mIAP inh confirm inactive
COc1cccc(NC(=S)NCCC(c2ccccc2)c2ccccc2)c1	mIAP act 6.2 | mIAP inh confirm inactive
O=C1CCCC(=O)C1=C1SCCS1	none
C[C@H](NC(=O)N1CCn2c1nc1ccccc12)C(=O)NCc1ccc2c(c1)OCO2	none (no result: bIAP act, bIAP inh)
CCCS(=O)(=O)N1CCCC(C(=O)NCCc2cccc(C)c2)C1 (configuration not stated)	none (no result: bIAP act, bIAP inh)

Screening results as filed in PubChem BioAssay.
